We go through five molecules from article PMC3850770 (Chemical research in toxicology, 2012).

Data set [1] deals with T1, P450 2W1 (Homo sapiens, UniProt Q8TAV3).
T1 sequence (Q8TAV3 23-490): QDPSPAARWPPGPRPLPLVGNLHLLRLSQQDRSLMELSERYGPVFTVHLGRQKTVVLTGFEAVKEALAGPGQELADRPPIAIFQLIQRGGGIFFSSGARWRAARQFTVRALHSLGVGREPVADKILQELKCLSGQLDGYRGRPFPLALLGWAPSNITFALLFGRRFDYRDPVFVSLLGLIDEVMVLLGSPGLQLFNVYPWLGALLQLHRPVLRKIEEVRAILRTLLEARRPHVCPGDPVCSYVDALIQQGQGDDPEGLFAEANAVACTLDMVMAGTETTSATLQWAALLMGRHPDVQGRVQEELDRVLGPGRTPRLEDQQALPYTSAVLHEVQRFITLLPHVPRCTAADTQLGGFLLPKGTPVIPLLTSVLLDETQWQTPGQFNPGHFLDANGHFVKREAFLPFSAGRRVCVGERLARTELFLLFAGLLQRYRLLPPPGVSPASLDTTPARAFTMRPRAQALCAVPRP
The data set is described as follows: Preliminary incubation with P450 2W1, products by HPLC-UV. The data set is classed as in vitro ADME. The settings on record: recombinant human P450 2W1. In short, it runs like this: (§1)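 Recombinant human P450 at 0.3–0.8 μM, either in E. coli membranes or purified and reconstituted with 2-fold excess NADPH-P450 reductase plus 30 μM DLPC. Substrate 100 μM with NADPH-generating system in 0.10 M potassium phosphate, pH 7.4; 37 °C for 30–60 min. Extracted into 2 volumes CH2Cl2, residue taken up in CH3CN. Read by C18 HPLC with photodiode-array UV, acetonitrile/water gradient containing 0.5% formic acid.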

For another data set, the target named is T2, P450 2S1 (Homo sapiens, UniProt Q96SQ9).
T2 sequence (Q96SQ9 1-504): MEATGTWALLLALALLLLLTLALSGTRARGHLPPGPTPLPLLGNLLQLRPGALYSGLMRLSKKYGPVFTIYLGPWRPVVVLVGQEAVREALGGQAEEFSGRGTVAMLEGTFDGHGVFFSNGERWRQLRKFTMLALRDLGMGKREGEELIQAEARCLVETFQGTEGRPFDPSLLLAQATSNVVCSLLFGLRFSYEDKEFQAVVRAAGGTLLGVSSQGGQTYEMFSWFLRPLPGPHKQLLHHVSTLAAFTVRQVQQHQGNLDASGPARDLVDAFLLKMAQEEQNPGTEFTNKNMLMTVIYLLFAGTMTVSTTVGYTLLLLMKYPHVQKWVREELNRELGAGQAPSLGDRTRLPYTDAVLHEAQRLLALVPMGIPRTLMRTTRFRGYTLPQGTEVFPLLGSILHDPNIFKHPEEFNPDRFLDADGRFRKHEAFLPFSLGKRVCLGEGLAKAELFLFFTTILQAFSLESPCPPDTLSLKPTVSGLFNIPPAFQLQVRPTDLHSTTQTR
The data set is described as follows: Preliminary incubation with P450 2S1, products by HPLC-UV. The data set is classed as in vitro ADME. The settings on record: recombinant human P450 2S1. In short, it runs like this:
as §1

For data set [2], the target named is T1, P450 2W1. The experiment in a line: Steady-state kinetics of P450 2W1-catalyzed oxidation. The data set is classed as in vitro ADME. In short, it runs like this: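 Same P450 and NADPH-generating levels as qualitative incubations, in 0.10 M phosphate, pH 7.4. Substrate 0–200 μM, in duplicate, at 37 °C. With 2W1: 10 min (dimethoxyphenyl substrate) or 15 min (aminophenyl substrate); with 1A1: 15 and 25 min respectively. CH2Cl2 quench, benzothiazole internal standard added, extract quantified by HPLC-UV. Km and kcat from nonlinear regression.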

The target in another data set is T3, P450 1A1 (Homo sapiens, UniProt P04798).
T3 sequence (P04798 1-512): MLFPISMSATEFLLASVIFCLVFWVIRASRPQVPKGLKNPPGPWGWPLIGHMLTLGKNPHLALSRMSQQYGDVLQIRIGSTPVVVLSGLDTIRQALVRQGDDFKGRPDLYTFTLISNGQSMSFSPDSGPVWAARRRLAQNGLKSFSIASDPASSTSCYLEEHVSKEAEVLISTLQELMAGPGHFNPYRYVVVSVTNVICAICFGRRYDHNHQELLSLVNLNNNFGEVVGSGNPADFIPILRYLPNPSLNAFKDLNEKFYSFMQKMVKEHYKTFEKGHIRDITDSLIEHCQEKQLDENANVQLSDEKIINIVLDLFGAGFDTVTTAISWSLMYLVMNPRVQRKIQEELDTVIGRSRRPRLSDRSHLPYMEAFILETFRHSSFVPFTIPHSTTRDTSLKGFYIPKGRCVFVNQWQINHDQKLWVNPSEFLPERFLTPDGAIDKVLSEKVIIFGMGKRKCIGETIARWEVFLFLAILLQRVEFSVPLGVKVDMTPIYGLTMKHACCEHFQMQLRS
The data set is described as follows: Steady-state kinetics of P450 1A1-catalyzed oxidation. The data set is classed as in vitro ADME. The settings on record: oxidation of 5F 203 to form 8a.

Data set [3] concerns P450 2W1, P450 1A1, or human liver microsomes. The experiment in a line: GSH adduct formation from oxidation products. To be noted: 5 mM GSH, 100 μM substrate, LC-MS. It is filed as in vitro ADME. In short, it runs like this: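 P450 2W1 or 1A1 in E. coli membranes, or human liver microsomes pooled from ten donors, at 0.50 μM with 100 μM substrate, 5 mM GSH and 4 μg mL−1 catalase. Incubated 12–15 h at 37 °C, stopped with 2 volumes CH3CN; supernatant analysed by ESI+ LC-MS.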

A further data set has as its system MCF-7 cells. The settings on record: ref [12], [13]; cited from earlier work.
The test system of the next data set is MDA 468 cells. To be noted: ref [12], [13]; cited from earlier work.
The subject of a further data set is IGROV-1 cells. The settings on record: ref [12], [13]; cited from earlier work.
Data set [4] relates to colon, lung, and breast cancer cell lines. The settings on record: ref [19]; cited from earlier work.
Another data set relates to dGuo. The data set is described as follows: dGuo adduct formation with synthetic 10. The settings on record: after Ac2O activation, 37 °C under argon 2 h, LC-MS m/z 524.
The nature of data set [5]: Solubility in organic solvents. It is filed as physicochemical. To be noted: in CHCl3 and CH3OH.
Substrate in data set [6]: COc1ccc(-c2nc3cc(F)ccc3s2)cc1OC
The data set is described as follows: Steady-state kinetics of P450 1A1-catalyzed oxidation. The data set is classed as in vitro ADME, human. The settings on record: other: P450 1A1, substrate GW 610, product 4c; pH 7.4; 37.0 °C.

Substrate in data set [7]: Cc1cc(-c2nc3cc(F)ccc3s2)ccc1N
The description is as above. It is filed as in vitro ADME, human. The settings on record: pH 7.4, 37.0 °C.

Where [8] appears, read: other: P450 1A1, substrate 5F 203, product 8a.
The mark [9] stands for this setting: other: P450 1A1, substrate 5F 203, product 8b.

In the case of `c1ccc(-c2nc3ccccc3s2)cc1` [2-phenylbenzothiazole, reference compound], at P450 2W1 [1], the “product formation on incubation with P450 2W1” value is “No products were observed”. The “product formation on incubation with P450 2S1” value at P450 2S1 is given as “No products were observed”.
`Cc1cc(-c2nc3cc(F)ccc3s2)ccc1N` [5F 203, 2-(4-Amino-3-methylphenyl)-5-fluorobenzothiazole]: the kcat worked out at 0.0158 ± 0.0017 s⁻¹ at P450 2W1 [2] (P450 2W1, substrate 5F 203, product 8a) and 0.00933 ± 0.001 s⁻¹ on P450 2W1 [2] (P450 2W1, substrate 5F 203, product 10). In addition, the Km at 15 min on P450 2W1 [2] (human, pH 7.4, Km, P450 2W1, substrate 5F 203, product 8a) was determined as 31 ± 11 µM; on P450 2W1 [2] (human, pH 7.4, Km, P450 2W1, substrate 5F 203, product 10) it was 35 ± 12 µM. Also, on P450 1A1, the “efficiency of P450 1A1 relative to P450 2W1” value was ~ 2 fold. Also, the “product formation on incubation with P450 2W1” value on P450 2W1 [1] was “Products were formed”. In addition, the “product formation on incubation with P450 2S1” value at P450 2S1 is “no products were observed”. Moreover, the GSH conjugate formation entry in [3] was “detected”. In addition, the GI50 in the data set with MCF-7 cells, in the data set with MDA 468 cells and with IGROV-1 cells was under 1 nM in each case.
Take `COc1ccc(-c2nc3cc(F)ccc3s2)cc1OC` [GW 610, 5-Fluoro-2-(3,4-dimethoxyphenyl)-benzothiazole]: on P450 2W1 [2] (P450 2W1, substrate GW 610, product 4c), the turnover number (kcat) stood at 0.0633 ± 0.0067 s⁻¹. Also, the “efficiency of P450 2W1 relative to P450 1A1” value at P450 2W1 [2] (formation of 4c from GW 610) was 5 fold. The Km at 10 min at P450 2W1 [2] (human, pH 7.4, Km, P450 2W1, substrate GW 610, product 4c) was found to be 22 ± 7 µM. On P450 2W1 [1], the “product formation on incubation with P450 2W1” value is reported as “Products were formed”. Besides, the “product formation on incubation with P450 2S1” value at P450 2S1 was “no products were observed”. Besides, the GSH conjugate formation result in data set [3] is listed as “detected”. In addition, the GI50 in data set [4] was under 0.1 nM.
In the case of `Cc1cc(-c2nc3cc(F)ccc3s2)ccc1NO` [compound 10, 2-(4-Hydroxylamino-3-methylphenyl)-5-fluorobenzothiazole], the dGuo adduct formation entry in the data set with dGuo was “consistent with a dGuo adduct of compound 10”. Moreover, the solubility result in data set [5] is listed as “very poor”.

B1: P450 1A1 (Homo sapiens) (protein)
chain: MLFPISMSATEFLLASVIFCLVFWVIRASRPQVPKGLKNPPGPWGWPLIGHMLTLGKNPHLALSRMSQQYGDVLQIRIGSTPVVVLSGLDTIRQALVRQGDDFKGRPDLYTFTLISNGQSMSFSPDSGPVWAARRRLAQNGLKSFSIASDPASSTSCYLEEHVSKEAEVLISTLQELMAGPGHFNPYRYVVVSVTNVICAICFGRRYDHNHQELLSLVNLNNNFGEVVGSGNPADFIPILRYLPNPSLNAFKDLNEKFYSFMQKMVKEHYKTFEKGHIRDITDSLIEHCQEKQLDENANVQLSDEKIINIVLDLFGAGFDTVTTAISWSLMYLVMNPRVQRKIQEELDTVIGRSRRPRLSDRSHLPYMEAFILETFRHSSFVPFTIPHSTTRDTSLKGFYIPKGRCVFVNQWQINHDQKLWVNPSEFLPERFLTPDGAIDKVLSEKVIIFGMGKRKCIGETIARWEVFLFLAILLQRVEFSVPLGVKVDMTPIYGLTMKHACCEHFQMQLRS
Consider B1, for which, in data set [6], the Km was 10 ± 3 µM, the kcat was 0.00617 ± 0.0005 s⁻¹ and the kcat/Km is 600 ± 167 M⁻¹ s⁻¹. Further, in data set [7] (setting [8]), the Km was found to be 32 ± 9 µM, the kcat was 0.0283 ± 0.00333 s⁻¹ and the kcat/Km stood at 900 ± 333 M⁻¹ s⁻¹. In addition, in data set [7] (setting [9]), the Km amounted to 29 ± 8 µM, the kcat turned out to be 0.0517 ± 0.005 s⁻¹ and the kcat/Km came to 1830 ± 500 M⁻¹ s⁻¹.

In general, kcat refers to the maximal rate divided by the concentration of active sites. Broadly, the Km is the concentration of substrate that gives half-maximal velocity. Broadly, the GI50 is the concentration giving 50% growth inhibition. What is called kcat/Km is the turnover number divided by the Michaelis constant.
